{"source": "paper PMC13601514", "about": "(Nature Communications, 2026)", "key": {"[1]": {"test_system": "U266 MM cells", "assay": "Cyto-ID autophagy assay", "format": "cell-based, Human", "conditions": "U266, 1 μM", "how_it_was_run": "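U266 cells exposed to 1 μM test compound or vehicle for 6 h at 37 °C, washed, then stained 30 min in the dark with Cyto-ID Green plus DAPI (100 ng/ml) in 1% FBS assay buffer. Flow cytometry gave MFI and % Cyto-ID+ in live singlet cells. Confocal imaging (Hoechst/Cyto-ID) gave mean cytoplasmic intensity per group, compared by Kruskal–Wallis.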"}, "[2]": {"test_system": "ULK3", "assay": "Immunoblot in U266 MM cells", "format": "cell-based, Human", "conditions": "6 h", "how_it_was_run": "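Lysates quantified by BCA; 30 μg protein run on 10–15% SDS-PAGE (100 V, 2 h) and transferred to PVDF. Membranes blocked 1 h in TBST with 5% milk/5% BSA, probed overnight at 4 °C with primary (1:1000), then HRP secondary (1:1000). ECL detection; densitometry values annotated on the blot.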"}, "[3]": {"test_system": "MM cells (5TGM1, 8226, and U266)", "assay": "MTS assay on MM cells", "format": "cell-based", "how_it_was_run": "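MM lines grown at 37 °C in RPMI 1640 with 10% heat-inactivated FBS plus pen/strep and plated at 2 × 10^5 cells/mL (96-well) or 3 × 10^5 cells/mL (384-well). Exposed to test compound or vehicle (HPβCD or DMSO) for 48 h. MTS absorbance read at 490 nm after 2 h at 37 °C; mean of technical replicates; three independent experiments.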"}}, "note": "Entries after “also recorded” stand apart in the source; their conditions may differ."}
{"smiles": "Cc1sc2c(c1C)C(c1ccc(Cl)cc1)=N[C@@H](CC(=O)OC(C)(C)C)c1nnc(C)n1-2", "note": "[JQ1]", "values": [{"measurement": "autophagy (Cyto-ID)", "setting": "[1]", "result": "had no effect; also recorded: did not impact autophagy"}]}
{"smiles": "Cc1[nH]c(/C=C2\\C(=O)Nc3ccccc32)c(C)c1CCC(=O)O", "note": "[SU6668]", "values": [{"measurement": "ULK3 protein levels", "setting": "[2]", "result": "does not impact"}]}
{"smiles": "N#CC[C@H](C1CCCC1)n1cc(-c2ncnc3[nH]ccc23)cn1", "note": "[ruxolitinib]", "values": [{"measurement": "cell survival in vitro", "setting": "[3]", "result": "had no effect; also recorded: not affected"}]}
